Compounds with a hit are over-represented: about 9.2% of the library has one in this group of screens.
PTEN del growth – suppresses growth of cells with PTEN deletion. HCT116 PTEN-null viability, CellTiter-Glo, 60 h; active compounds read low. viability, % at 10 µM. actives 1.2% (n = 140,000);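 active means viability at or below a set limit, 4 SD under the median of all tested compounds, cut at about 3.7% in these data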;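 further: PTEN knockout HCT116 line with beta catenin targeted HCT116 as companion control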
Autophagy mod – modulators of autophagy | AID 463193 | MEF GFP-LC3 puncta imaging; test concentration mostly 10 µM | calls only at 10 µM (by protocol) | actives 0.98% (n = 190,000);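 active means percentage of spot-positive cells more than 3 SD above its plate mean, without a fluorescence outlier flag or 80% toxicity; inconclusive means no clear call, values can overlap the other calls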;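 further: spot-positive cell cutoff set from DMSO-treated cells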
Dynein transport – dynein cargo transport inhibition; 3617.4 mouse cells, GR-EGFP nuclear translocation imaging; test concentration mostly 20 µM; stimulated with dexamethasone, 1 µM; active compounds read low; z-score, hits read low; actives 0.47% (n = 220,000); AID 1381;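 active means plate z-score of nuclear minus cytoplasmic receptor signal below a set negative limit, without overly bright fluorescence or cell loss, cut at about -3.5 in these data, passing the limit was not always enough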;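 further: z-score of nuclear minus cytoplasmic ring GR-EGFP intensity difference per well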
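medium = tetracycline-free induction medium containing charcoal-stripped FBS | also added = 1.0 µM final dexamethasone stimulus | schedule = 48 h induction, 1 h compound, 30 min dex at 37 °C | technique = fixed, Hoechst-stained cells imaged at 10x for EGFP | measure = GR-EGFP nuclear translocation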
bCat KO growth – beta-catenin-lacking colon tumor cell growth suppression; actives 1.5% (n = 140,000); AID 818; HCT116 beta-catenin knockout viability, CellTiter-Glo, 60 h; active compounds read low; viability, % at 10 µM;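 active means viability at or under a set limit, the compound median less 4 SD, cut at about 6% in these data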;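 further: 0% = Hyamine 1622 control at 20 µM and 100% = untreated cell control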
Lmaj promast – inhibitors of Leishmania major promastigote growth; Leishmania major promastigotes, resazurin fluorescence viability; inhibition, % at 10 µM; actives 9% (n = 200,000); in the data active means inhibition above about 50%;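 further: promastigotes grown with compound for 44 hours at 28 °C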
L major 1uM – blocks Leishmania major promastigote growth at 1 uM, repeat screen; shares compounds with Lmaj promast; L. major promastigote growth, resazurin fluorescence, 48 h; inhibition, % at 1 µM; actives 13% (n = 1,100);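 active means inhibition above about 50% in both repeat tests, limit read from the data; inconclusive means one repeat under the set limit, the other over it; inactive means both repeats under the set limit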
Dynein confirm – dynein cargo transport inhibition, confirmation. actives 69% (n = 1,000). calls only at 20 µM. 3617.4 GR-EGFP nuclear translocation imaging, dexamethasone-induced. shares compounds with Dynein transport. AID 463116;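 active means inhibition of receptor movement into the nucleus at or above a set limit in both runs, with normal cell brightness and cell count; inconclusive means limit reached in only one run, brightness and count normal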;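 further: dexamethasone at 1 µM final in well for 30 min; nuclear minus cytoplasmic GR-EGFP mean intensity difference in channel 2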
Numbers without * were called inactive; i = inactive; ? = inconclusive; . = no result shown; + = active, no number.

SMILES	PTEN del growth	Autophagy mod	Dynein transport	bCat KO growth	Lmaj promast	Dynein confirm	others
CN1c2ccc([N+](=O)[O-])cc2CC2(C(=O)NC(=O)NC2=O)C1c1ccccc1 (stereo not drawn)	82	i	-0.44	84	4	.
Cc1ccc(N2C(=O)NC(=O)/C(=C/c3ccoc3)C2=O)cc1	.	.	-1.2	.	.	.
COc1cc(OC)c(OC)cc1CNC(C)C(O)c1ccccc1 (stereo not drawn)	111	i	0.083	92	-6	.
O=C1NC(=O)N(Cc2ccc(F)cc2)C(=O)/C1=C\C=C\c1ccco1	.	.	-5.1*	.	.	+
O=C(COc1ccccc1)N1CCN(CC(O)COc2ccccc2)CC1 (stereo not drawn)	99	i	2.6	123	18	.
O=C1NC(=O)C(CCc2ccncc2)(CCc2ccncc2)C(=O)N1CCc1ccc(F)cc1	.	i	0.036	.	9	.
CCC1(CC)C(=O)N(Cc2ccccc2)C(=O)N(Cc2ccccc2)C1=O	78	i	-0.66	78	82*	.	L major 1uM=?
CN(C)C(=S)SSC(=S)N(C)C	.	+	-2.2	.	101*	.	L major 1uM=99*
CCC(=NCCCn1ccnc1)c1c(O)n(-c2ccc(OC)cc2)c(=O)[nH]c1=O	.	.	0.14	.	.	.
CCc1ccc(N2C(=O)NC(=O)/C(=C\C=C\c3ccco3)C2=O)cc1	.	.	-3.9*	.	.	+
FC(F)(F)c1ccc2c(c1)N(CCCN1CCN(CCCl)CC1)c1ccccc1S2	56	i	-0.0019	68	100*	.	L major 1uM=-10
CC(=O)N1N=C(c2c(O)n(C)c(=O)n(C)c2=O)CC1c1ccccc1 (stereo not drawn)	.	.	1	.	.	.
COc1ccccc1CN1CCN(Cc2ccc(Cl)cc2)CC1	.	i	1	.	12	.
O=c1[nH]sc2cc(F)ccc12	.	i	-4.9*	.	78*	+
CN(CCOc1ccc(C=C2C(=O)NC(=O)NC2=O)cc1)c1ccccn1	.	i	1.7	.	1	.
O=C(CCl)NCC1CCCO1 (stereo not drawn)	.	i	0.11	.	-15	.
Cc1ccc(NP(=O)(c2ccccc2)c2nc3ccccc3s2)cc1 (stereo not drawn)	.	i	0.78	.	39	.
COc1ccc2c(c1OC)C(=O)OC2c1c(O)n(C2CCCCC2)c(=O)[nH]c1=O (stereo not drawn)	88	i	-0.66	93	-6	.
Cc1cc(C)cc(N2C(=O)NC(=O)/C(=C\C=C\c3ccco3)C2=O)c1	39	i	-4.5*	30	99*	+
CC(=O)C1C2c3ccccc3O[C@@]1(C)N=c1s/c(=C/c3ccoc3)c(=O)n12 (stereo partly drawn)	81	i	-0.37	82	11	.
CCC(=NC(C)c1ccccc1)c1c(O)[nH]c(=O)[nH]c1=O (stereo not drawn)	.	.	-1.5	.	.	.
O=C(c1ccc(-c2ccccc2)c(F)c1)C1CCCN(CCO)C1 (stereo not drawn)	.	i	-0.19	.	99*	.	L major 1uM=63*
CN1C(=O)NC(=O)/C(=C/c2ccc([N+](=O)[O-])s2)C1=O	.	.	-5.5*	.	.	+
O=C1N(c2ccc(Cl)cc2)C(c2cccnc2)N2CCCN12 (stereo not drawn)	.	i	0.97	.	69*	.	L major 1uM=17
CCc1ccc(/C=C(/C#N)C(N)=S)cc1	105	i	0.73	101	50*	.	L major 1uM=-19
SMILES	PTEN del growth	Autophagy mod	Dynein transport	bCat KO growth	Lmaj promast	Dynein confirm	others
CN1C(=O)NC(=O)/C(=C/c2ccc([N+](=O)[O-])o2)C1=O	.	.	-0.24	.	.	.
Cc1ccc(N2C(=O)NC(=O)/C(=C/C=C/c3ccco3)C2=O)cc1	10	i	-4.5*	18	83*	+
CCOc1ccc(N2C(=O)/C(=C\c3cccs3)C(=O)NC2=S)cc1	.	i	-4.4*	.	100*	+
Cc1ccc2[nH]c(=S)n(-c3cccnc3)c(=O)c2c1	.	.	0.36	.	.	.
CC1C(c2cccs2)=[N+]([O-])C(C)(C(=O)c2ccc(F)cc2)N1O (stereo not drawn)	.	i	-0.73	.	-2	.
O=[N+]([O-])c1ccc(NCc2ccccc2)c2nonc12	.	i	-6.8*	.	0	+
O=c1[nH]c(=O)n(Cc2ccc(F)cc2)c(O)c1/C=N/Nc1ccccc1	.	.	0.12	.	.	.
O=C1NC(=O)N(c2ccccc2)C(=O)/C1=C\C=C\c1ccccc1	.	.	-6*	.	.	+
O=C1NC(=O)N(c2ccccc2)C(=O)/C1=C\c1ccc([N+](=O)[O-])s1	.	.	-6*	.	.	+
COc1ccc(OC)c(N2C(=O)NC(=O)/C(=C\c3ccc([N+](=O)[O-])s3)C2=O)c1	.	i	-5.6*	.	100*	+
CC(C)(O)[C@H]1O[C@H]2CC[C@@]3(C)[C@@](O)(CC[C@H]4Cc5c([nH]c6ccccc56)[C@@]43C)C2=CC1=O	.	i	-0.55	.	94*	.	L major 1uM=14
O=c1cc(C(F)(F)F)c2cc3c4c(c2o1)CCCN4CCC3	85	i	-4.8*	83	6	+
